Experimental findings from article PMC8550878 (Journal of medicinal chemistry, 2021) are described below.

The target in data set [1] is T1, hBfl-1 (Homo sapiens, UniProt Q16548).
T1 sequence (Q16548 1-149): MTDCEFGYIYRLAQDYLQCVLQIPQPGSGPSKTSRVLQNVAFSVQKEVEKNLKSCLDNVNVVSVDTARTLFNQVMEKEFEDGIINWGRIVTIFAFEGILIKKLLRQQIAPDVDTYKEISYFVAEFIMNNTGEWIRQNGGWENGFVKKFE
The data set is described as follows: DELFIA displacement assay, hBfl-1. In kind it is binding.

Data set [2] is described as follows: Solubility. The data set is classed as physicochemical. Particulars: qualitative, relative to peptides 10 and 11.
Data set [3] deals with Mcl-1 in A549 cells. The data set is described as follows: Mcl-1 protein levels in A549 cells by immunoblotting. The note with it: 50 or 100 μM compound, 2 h, western blot relative to β-tubulin. The data set is classed as cell-based, human. The procedure, abridged: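 A549 cells grown in Ham's F-12 with GlutaMAX, 10% FBS, 1% PenStrep and 0.5 μg/mL puromycin. Cells were exposed to DMSO or test compound (50 or 100 μM) for 2 h, with or without 30 min pre-treatment with 1 μM carfilzomib. Lysates were run on SDS-PAGE, transferred to PVDF, blocked in 5% milk/TBS-T, probed overnight at 4 °C for Mcl-1 and β-tubulin, then HRP secondary and ECL detection.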
Background: Immunoblotting shows a protein as a band on a membrane.

Data set [4] relates to Mcl-1 in A549 cell lysates. Kind of data set: Covalent adduct in spiked A549 cell lysates by immunoblotting. In kind it is binding, human. Particulars: A549 cell lysates spiked with 100 μM compound for 1 h at 37 °C, western blot. A digest of the protocol: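 A549 cells grown in Ham's F-12 with GlutaMAX, 10% FBS, PenStrep and 0.5 μg/mL puromycin. Harvested cells were lysed for 20 min on ice in Tris pH 7.4 buffer with Triton X-100, deoxycholate, SDS, IGEPAL, EDTA, protease and phosphatase inhibitors. Cleared, protein-quantified supernatant was incubated with DMSO or 100 μM test compound for 1 h at 37 °C. Then SDS-PAGE, PVDF transfer, milk block, anti-Mcl-1 and β-tubulin overnight at 4 °C, HRP secondary, ECL.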

The target in data set [5] is T2, hMcl-1 (Homo sapiens, UniProt Q07820). The data set is described as follows: DELFIA displacement assay, hMcl-1. In kind it is binding.
T2 sequence (Q07820 172-323): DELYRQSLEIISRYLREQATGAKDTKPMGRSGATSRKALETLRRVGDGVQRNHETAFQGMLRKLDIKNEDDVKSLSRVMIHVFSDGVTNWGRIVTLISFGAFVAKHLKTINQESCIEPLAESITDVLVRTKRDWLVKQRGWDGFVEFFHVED
The subject of data set [6] is hMcl-1 construct. The data set is described as follows: In vitro denaturation thermal shift. The data set is classed as binding, human. Particulars: hMcl-1 construct used for biochemical and crystallization studies (Figure S4).
Data set [7] deals with T2, hMcl-1. The data set is described as follows: Mass spectrometry of covalent adduct. In kind it is binding. The note with it: protein alone 18,763 Da (Figure S1).
Data set [8] concerns the target T3, hMcl-1 (residues 172–323) with N-terminal His tag (human, UniProt Q07820 172-323). Kind of data set: DELFIA displacement assay.
Data set [9] addresses T3, hMcl-1 (residues 172–323) with …. Kind of data set: DELFIA displacement assay. This is another data set of the same source.
The target of data set [10] is T4, hBfl-1 (residues 1–149) with N-terminal His tag (human, UniProt Q16548 1-149).
T4 sequence (looked up): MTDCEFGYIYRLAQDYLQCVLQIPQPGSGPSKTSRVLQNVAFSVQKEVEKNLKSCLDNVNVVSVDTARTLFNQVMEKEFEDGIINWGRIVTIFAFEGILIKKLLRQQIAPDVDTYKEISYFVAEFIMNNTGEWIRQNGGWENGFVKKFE
The data set is described as follows: DELFIA displacement assay.

Non-standard residues stand in square brackets, D forms with d. Residues, ends and D or L forms follow the SMILES beside them. No end group written: not given here. *: point of attachment. Benzoyl(2-OMe,5-SO2F) = COc1ccc(S(=O)(=O)F)cc1C(=O)*; Biotin = O=C1N[C@H]2[C@H](CS[C@H]2CCCCC(=O)*)N1; X1 = Cc1ccc(S(=O)(=O)F)cc1C(=O)*; hSer = N[C@@H](CCO)C(=O)O; Nle = CCCC[C@H](N)C(=O)O; Abu = CC[C@H](N)C(=O)O; Dap = NC[C@H](N)C(=O)O; Ahx = NCCCCCC(=O)O A value given as a limit tells only on which side of the number the result lay.

T3 sequence (Q07820 172-323): as the sequence (Q07820 172-323) above

In the case of Ac-AIAEQLRRIGDRF-NH2 [Compound 12], in data set [1], the IC50 was over 10 µM. Besides, the solubility result in data set [2] is listed as “increased solubility”. Turning to `CC[C@H](C)[C@H](NC(=O)[C@H](CCCNC(=N)N)NC(=O)[C@H](CCCNC(=N)N)NC(=O)[C@H](CC(C)C)NC(=O)[C@H](CCC(N)=O)NC(=O)[C@H](CCC(=O)O)NC(=O)[C@H](C)NC(=O)[C@@H](NC(=O)[C@H](CNC(=O)c1cc(S(=O)(=O)F)ccc1OC)NC(C)=O)[C@@H](C)CC)C(=O)NCC(=O)N[C@@H](CC(=O)O)C(=O)N[C@@H](CCCNC(=N)N)C(=O)N[C@@H](Cc1ccccc1)C(N)=O` [Compound 16] (Ac-[Dap](Benzoyl(2-OMe,5-SO2F))IAEQLRRIGDRF-NH2), the Mcl-1 protein levels result in [3] is reported as “decrease in Mcl-1 protein levels”. In addition, the “covalent adduct with Mcl-1 by band shift in cell lysates” value in [4] is reported as “Covalent adduct was detected”. Regarding AIAQVLRRIGDAF-NH2 [Compound 7], the IC50 in [5] is about 1800 nM.

As to `CC[C@H](C)[C@H](NC(=O)[C@H](CCCNC(=N)N)NC(=O)[C@H](CCCNC(=N)N)NC(=O)[C@H](CC(C)C)NC(=O)[C@H](CCC(N)=O)NC(=O)[C@H](CCC(=O)O)NC(=O)[C@H](C)NC(=O)[C@@H](NC(=O)[C@H](CNC(=O)c1cc(S(=O)(=O)F)ccc1C)NC(C)=O)[C@@H](C)CC)C(=O)NCC(=O)N[C@@H](CC(=O)O)C(=O)N[C@@H](CCCNC(=N)N)C(=O)N[C@@H](Cc1ccccc1)C(N)=O` [Compound 15] (Ac-[Dap](X1)IAEQLRRIGDRF-NH2), the denaturation thermal shift in data set [6] was 23 °C. Moreover, the “MW of hMcl-1 after incubation with compound” value in data set [7] is on record as 20,544 Da.

On to AIAQLLRRIGDAF-NH2 [Compound 8], for which the IC50 in data set [5] was about 1800 nM.

B1: peptide 6 (peptide)
chain: H-AIAQ[Abu]LRRIGDAF-NH2
SMILES: CC[C@H](NC(=O)[C@H](CCC(N)=O)NC(=O)[C@H](C)NC(=O)[C@@H](NC(=O)[C@H](C)N)[C@@H](C)CC)C(=O)N[C@@H](CC(C)C)C(=O)N[C@@H](CCCNC(=N)N)C(=O)N[C@@H](CCCNC(=N)N)C(=O)N[C@H](C(=O)NCC(=O)N[C@@H](CC(=O)O)C(=O)N[C@@H](C)C(=O)N[C@@H](Cc1ccccc1)C(N)=O)[C@@H](C)CC
As for B1, the IC50 in data set [8] is about 1300 nM. The same measure, in the same setting: under H-AIAQALRRIGDAY-NH2 [peptide 2] stands over 3600 nM; under Ac-AIAEQLRRIGDRF-NH2 [peptide 12], 570 nM; under H-AIAQALRRIGDAL-NH2 [peptide 4], 1200 nM. The molecule H-AIAQALRRIGDAR-NH2 [peptide 3] yielded an IC50 in data set [8] of over 10000 nM. The molecule Ac-AIAEALRRIGDAF-NH2 [peptide 10] gave an IC50 in [8] of 261 nM. Still for that read-out and setting: under H-AIAEQLRRIGDAF-NH2 [peptide 11] stands 313 nM.

B2: biotinylated-BH3 peptide (biotin-AHA-EDIIRNIARHLAQVGDSMDR-NH2) (peptide)
peptide: {Biotin-Ahx}-EDIIRNIARHLAQVGDSMDR-NH2
SMILES: CC[C@H](C)[C@H](NC(=O)[C@H](CC(N)=O)NC(=O)[C@H](CCCNC(=N)N)NC(=O)[C@@H](NC(=O)[C@@H](NC(=O)[C@H](CC(=O)O)NC(=O)[C@H](CCC(=O)O)NC(=O)CCCCCNC(=O)CCCC[C@@H]1SC[C@@H]2NC(=O)N[C@@H]21)[C@@H](C)CC)[C@@H](C)CC)C(=O)N[C@@H](C)C(=O)N[C@@H](CCCNC(=N)N)C(=O)N[C@@H](Cc1c[nH]cn1)C(=O)N[C@@H](CC(C)C)C(=O)N[C@@H](C)C(=O)N[C@@H](CCC(N)=O)C(=O)N[C@H](C(=O)NCC(=O)N[C@@H](CC(=O)O)C(=O)N[C@@H](CO)C(=O)N[C@@H](CCSC)C(=O)N[C@@H](CC(=O)O)C(=O)N[C@@H](CCCNC(=N)N)C(N)=O)C(C)C
For B2, the binding result in data set [9] and in [10] was “binds” each time.

B3: peptide 5 (peptide)
chain: H-AIAQALRRIGDA[Nle]-NH2
SMILES: CCCC[C@H](NC(=O)[C@H](C)NC(=O)[C@H](CC(=O)O)NC(=O)CNC(=O)[C@@H](NC(=O)[C@H](CCCNC(=N)N)NC(=O)[C@H](CCCNC(=N)N)NC(=O)[C@H](CC(C)C)NC(=O)[C@H](C)NC(=O)[C@H](CCC(N)=O)NC(=O)[C@H](C)NC(=O)[C@@H](NC(=O)[C@H](C)N)[C@@H](C)CC)[C@@H](C)CC)C(N)=O
With B3, the IC50 in [8] is about 1600 nM.

B4: peptide 9 (peptide)
chain: H-AIAQ[hSer]LRRIGDAF-NH2
SMILES: CC[C@H](C)[C@H](NC(=O)[C@H](C)N)C(=O)N[C@@H](C)C(=O)N[C@@H](CCC(N)=O)C(=O)N[C@@H](CCO)C(=O)N[C@@H](CC(C)C)C(=O)N[C@@H](CCCNC(=N)N)C(=O)N[C@@H](CCCNC(=N)N)C(=O)N[C@H](C(=O)NCC(=O)N[C@@H](CC(=O)O)C(=O)N[C@@H](C)C(=O)N[C@@H](Cc1ccccc1)C(N)=O)[C@@H](C)CC
B4 yielded an IC50 in data set [8] of about 3000 nM.

In general, IC50 refers to the concentration that gives 50% inhibition.
